Results from ChEMBL document CHEMBL4219229, “Synthesis and antiproliferative activity of derivatives of the phyllanthusmin class of arylnaphthalene lignan lactones” (Bioorg Med Chem, 2018).
Calls of active or inactive are those of the source. The rule behind the calls is not given here.

Legend:
[1] = test system: HT-29; test: Cytotoxicity against human HT-29 cells measured after 24 to 72 hrs by SRB assay; format: functional, cell-based
Outline: (§1)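 Cells from ATCC: HT-29 in RPMI 1640 with 10% FBS and 1% P/S; OVCAR3 in RPMI 1640 with 20% FBS, 1% P/S and 10 µg/mL insulin. Both kept at 37°C in 5% CO₂ and passaged at most 20 times. Seeded at 2,500–5,000 cells/well, attached overnight, then treated 24, 48 or 72 h (DMSO final 0.25%). Fixed, SRB-stained protein read out; normalized to vehicle; IC₅₀ from dose-response curves.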

[2] = test system: OVCAR-3; test: Cytotoxicity against human OVCAR3 cells measured after 24 to 72 hrs by SRB assay; format: functional, cell-based; outline: as §1
[3] = test system: MDA-MB-435; test: Cytotoxicity against human MDA-MB-435 cells after 72 hrs by CellTiter96 AQueous one solution cell proliferation assay; format: functional, cell-based; conditions: MDA-MB-435, 72 h
[4] = test system: MDA-MB-231; test: Cytotoxicity against human MDA-MB-231 cells after 72 hrs by CellTiter96 AQueous one solution cell proliferation assay; format: functional, cell-based; conditions: MDA-MB-231, 72 h
[5] = target: DNA topoisomerase 2-alpha (Homo sapiens) (UniProt P11388); test: Inhibition of full-length recombinant human topoisomerase-2alpha expressed in yeast expression system assessed as reduction in enzyme-mediated supercoiled pBR322 DNA relaxation at 50 to 100 uM measured after 15 mins by ethidium bromide staining based agarose gel electrophoresis
Sequence of DNA topoisomerase 2-alpha (Homo sapiens) (P11388 whole entry): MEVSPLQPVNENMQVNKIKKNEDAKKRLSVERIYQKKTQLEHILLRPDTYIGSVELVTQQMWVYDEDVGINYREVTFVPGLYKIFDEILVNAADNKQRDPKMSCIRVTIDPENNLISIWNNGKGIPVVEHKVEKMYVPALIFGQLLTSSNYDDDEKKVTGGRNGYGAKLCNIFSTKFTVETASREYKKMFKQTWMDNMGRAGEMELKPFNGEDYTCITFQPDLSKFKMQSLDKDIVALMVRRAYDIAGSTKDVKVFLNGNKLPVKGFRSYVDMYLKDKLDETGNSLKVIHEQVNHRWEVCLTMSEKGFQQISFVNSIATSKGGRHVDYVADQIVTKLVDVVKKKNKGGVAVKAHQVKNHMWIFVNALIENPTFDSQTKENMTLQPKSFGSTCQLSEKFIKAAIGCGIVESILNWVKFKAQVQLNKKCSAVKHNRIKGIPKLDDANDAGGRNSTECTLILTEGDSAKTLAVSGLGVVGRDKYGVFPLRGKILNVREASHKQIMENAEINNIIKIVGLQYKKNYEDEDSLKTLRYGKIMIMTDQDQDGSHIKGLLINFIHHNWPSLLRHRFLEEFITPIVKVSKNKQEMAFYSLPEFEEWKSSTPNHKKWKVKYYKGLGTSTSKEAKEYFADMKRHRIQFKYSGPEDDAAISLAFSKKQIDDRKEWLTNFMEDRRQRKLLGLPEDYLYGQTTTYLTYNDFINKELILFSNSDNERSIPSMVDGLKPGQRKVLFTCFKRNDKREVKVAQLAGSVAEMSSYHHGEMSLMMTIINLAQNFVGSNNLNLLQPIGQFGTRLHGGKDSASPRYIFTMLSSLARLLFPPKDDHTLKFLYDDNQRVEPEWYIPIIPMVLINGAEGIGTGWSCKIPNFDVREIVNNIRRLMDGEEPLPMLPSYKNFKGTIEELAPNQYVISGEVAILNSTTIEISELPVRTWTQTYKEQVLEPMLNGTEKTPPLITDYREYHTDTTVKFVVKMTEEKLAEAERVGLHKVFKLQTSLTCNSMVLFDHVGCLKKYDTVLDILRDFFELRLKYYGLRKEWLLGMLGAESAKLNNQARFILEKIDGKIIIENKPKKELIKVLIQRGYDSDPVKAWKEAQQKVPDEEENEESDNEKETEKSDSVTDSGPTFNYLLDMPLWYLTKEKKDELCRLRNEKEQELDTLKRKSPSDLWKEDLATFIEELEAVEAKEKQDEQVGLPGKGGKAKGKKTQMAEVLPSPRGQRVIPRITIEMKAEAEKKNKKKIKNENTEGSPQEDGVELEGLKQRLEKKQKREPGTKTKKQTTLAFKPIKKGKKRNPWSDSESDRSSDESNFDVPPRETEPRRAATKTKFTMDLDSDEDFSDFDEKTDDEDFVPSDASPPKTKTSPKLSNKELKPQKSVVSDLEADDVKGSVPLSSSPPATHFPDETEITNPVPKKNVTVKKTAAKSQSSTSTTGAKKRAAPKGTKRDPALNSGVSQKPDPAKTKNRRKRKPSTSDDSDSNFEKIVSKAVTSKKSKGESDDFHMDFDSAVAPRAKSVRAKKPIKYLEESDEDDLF
Outline: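 Topo IIα (125 ng) with 150 ng negatively supercoiled pBR322 and 1 mM ATP in 10 mM Tris-HCl pH 8.0, 50 mM KCl, 50 mM NaCl, 0.1 mM EDTA, 5 mM MgCl₂, 2.5% glycerol, drug in DMSO; started with enzyme, 15 min at 37°C, SDS/EDTA stop. Products resolved on 1% TBE agarose, ethidium bromide stained, imaged under UV.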

[6] = test system: K562; test: Cytotoxicity against human etoposide-sensitive K562 cells after 72 hrs by CellTiter96 AQueous one solution cell proliferation assay; format: functional, cell-based; conditions: K562, 72 h
Outline: (§2)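 K562 and etoposide-resistant K/VP.5 cells (~1/5 topo IIα level) in suspension at 7.5 × 10⁴ cells/ml exposed to DMSO vehicle or serial compound concentrations (final DMSO 0.5%), triplicate wells; 72 hr at 37°C, then MTS reagent 1 hr at 37°C, absorbance 490 nm. IC₅₀ from four-parameter logistic fit; relative resistance = IC₅₀ K/VP.5 ÷ IC₅₀ K562; n = separate-day repeats.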

[7] = Cytotoxicity against human K/VP.5 cells after 72 hrs by CellTiter96 AQueous one solution cell proliferation assay; format: functional, cell-based; conditions: K/VP.5, 72 h; outline: as §2
[8] = Resistance index, ratio of IC50 for human K/VP.5 cells to IC50 for human etoposide-sensitive K562 cells; format: functional; outline: as §2
[9] = target: DNA topoisomerase 2-alpha (Homo sapiens) (UniProt P11388); conditions: 100 uM
[10] = Selectivity ratio of IC50 for human OVCAR3 cells to IC50 for human HT-29 cells; format: functional

COc1cc2c(O[C@@H]3OC[C@H](OC)[C@H](OC)[C@H]3OC)c3c(c(-c4ccc5c(c4)OCO5)c2cc1OC)C(=O)OC3
IC50 [1]: 130 nM | IC50 [2]: 810 nM | IC50 [3]: 140 nM | IC50 [4]: 650 nM | inhibition [5]: inactive | IC50 [6]: 1260 nM | IC50 [7]: 1280 nM | Ratio IC50 [8]: 1.02

COc1cc([C@@H]2c3cc4c(cc3[C@@H](O[C@@H]3O[C@@H]5CO[C@@H](C)O[C@H]5[C@H](O)[C@H]3O)[C@H]3COC(=O)[C@H]23)OCO4)cc(OC)c1O [ETOPOSIDE]
IC50 [1]: 15000 nM | IC50 [2]: 2900 nM | IC50 [6]: 1220 nM | IC50 [7]: 35400 nM | Ratio IC50 [8]: 28.98 | inhibition [9]: Active

CCOC(=O)c1c(C(=O)OCC)c(-c2ccc3c(c2)OCO3)c2cc(OC)c(OC)cc2c1O[C@@H]1OC[C@H](OC(C)=O)[C@H](OC(C)=O)[C@H]1OC(C)=O
IC50 [1]: > 10000 nM | IC50 [2]: > 10000 nM

COc1cc2c(O[C@@H]3OC[C@H](OC(C)=O)[C@H](OC(C)=O)[C@H]3OC(C)=O)c3c(c(-c4ccc5c(c4)OCO5)c2cc1OC)C(=O)OC3
IC50 [1]: 140 nM | IC50 [2]: 290 nM | IC50 [3]: 140 nM | IC50 [4]: 1000 nM | inhibition [5]: Active | IC50 [6]: 850 nM | IC50 [7]: 920 nM | Ratio IC50 [8]: 1.08

COc1cc2c(O[C@@H]3OC[C@H](O)[C@H](O)[C@H]3O)c3c(c(-c4ccc5c(c4)OCO5)c2cc1OC)C(=O)OC3 [ACUTISSIMALIGNAN A]
IC50 [2]: 4800 nM

COc1cc2c(O[C@@H]3OC[C@H](OC(C)=O)[C@H](OC(C)=O)[C@H]3OC(C)=O)c3c(c(-c4ccc5c(c4)OCO5)c2cc1OC)COC3
IC50 [1]: 1400 nM | IC50 [2]: > 10000 nM

COCc1c(C(=O)OC)c(-c2ccc3c(c2)OCO3)c2cc(OC)c(OC)cc2c1O[C@@H]1OC[C@@H](OC)[C@H](OC)[C@H]1OC
IC50 [1]: 1700 nM | IC50 [2]: 450 nM

COc1cc2c(O[C@@H]3O[C@H](COC(C)=O)[C@@H](O[C@@H]4O[C@H](COC(C)=O)[C@H](OC(C)=O)[C@H](OC(C)=O)[C@H]4OC(C)=O)[C@H](OC(C)=O)[C@H]3OC(C)=O)c3c(c(-c4ccc5c(c4)OCO5)c2cc1OC)C(=O)OC3
IC50 [1]: 2000 nM | IC50 [2]: > 10000 nM | IC50 [3]: > 10000 nM | IC50 [4]: > 10000 nM

COc1cc2c(O[C@@H]3OC[C@@H](O)[C@H](O)[C@H]3O)c3c(c(-c4ccc5c(c4)OCO5)c2cc1OC)C(=O)OC3
IC50 [1]: 1400 nM | IC50 [2]: 690 nM

COc1cc2c(O[C@@H]3OC[C@@H](OC)[C@H](OC)[C@H]3OC)c3c(c(-c4ccc5c(c4)OCO5)c2cc1OC)C(=O)OC3
IC50 [1]: 18 nM | IC50 [2]: 7600 nM | Ratio IC50 [10]: >400 | inhibition [5]: Active | IC50 [6]: 470 nM | IC50 [7]: 430 nM | Ratio IC50 [8]: 0.91

CC(=O)O[C@H]1C(=O)[C@@]2(C)[C@H]([C@H](OC(=O)c3ccccc3)[C@]3(O)C[C@H](OC(=O)[C@H](O)[C@@H](NC(=O)c4ccccc4)c4ccccc4)C(C)=C1C3(C)C)[C@]1(OC(C)=O)CO[C@@H]1C[C@@H]2O [PACLITAXEL]
IC50 [1]: 11 nM | IC50 [2]: 11 nM

COc1cc2c(O[C@@H]3OC[C@H](OC(C)=O)[C@H](OC(C)=O)[C@H]3OC(C)=O)c3c(c(-c4ccc5c(c4)OCO5)c2cc1OC)COC3=O
IC50 [1]: 470 nM | IC50 [2]: > 10000 nM

COc1cc2c(O)c3c(c(-c4ccc5c(c4)OCO5)c2cc1OC)C(=O)OC3 [DIPHYLLIN]
IC50 [6]: 2380 nM | IC50 [7]: 2310 nM | Ratio IC50 [8]: 0.97

COc1cc2c(O[C@@H]3OC[C@@H](OC(C)=O)[C@H](OC(C)=O)[C@H]3OC(C)=O)c3c(c(-c4ccc5c(c4)OCO5)c2cc1OC)C(=O)OC3
IC50 [1]: 160 nM | IC50 [2]: 570 nM | IC50 [3]: 230 nM | IC50 [4]: 5100 nM

COc1cc2c(O[C@H]3OC[C@@H](OC(C)=O)[C@@H](OC(C)=O)[C@@H]3OC(C)=O)c3c(c(-c4ccc5c(c4)OCO5)c2cc1OC)C(=O)OC3
IC50 [1]: 46 nM | IC50 [2]: 370 nM | IC50 [3]: 500 nM | IC50 [4]: 2200 nM
